High-throughput results: PubChem, several laboratories
proCasp7 act: counter-screen: procaspase-7 (human) activation; activation, % at 8.5 µM; 330,000 compounds, 0.093% hits; recombinant procaspase-7, Ac-DEVD-pNA absorbance 405 nm; D23A/D198A/D206A triple mutant, cannot self-cleave; scale: DMSO 0, 5 µM enzyme 100; P55210;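 active = percent activation above the screen-wide mean plus 3 SD, cut at about 25% in these data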
Target sequence (P55210 whole entry D23A/D198A/D206A): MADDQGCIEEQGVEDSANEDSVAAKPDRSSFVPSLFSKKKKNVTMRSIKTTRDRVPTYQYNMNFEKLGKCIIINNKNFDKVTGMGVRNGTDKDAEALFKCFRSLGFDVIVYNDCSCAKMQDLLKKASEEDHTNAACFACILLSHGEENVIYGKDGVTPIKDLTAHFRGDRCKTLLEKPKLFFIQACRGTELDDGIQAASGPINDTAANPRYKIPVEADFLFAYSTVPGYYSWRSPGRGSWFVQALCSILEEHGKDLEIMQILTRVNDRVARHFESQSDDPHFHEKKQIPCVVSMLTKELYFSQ
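Assay system: Uncleavable procaspase-7 mutant enzyme / Input: 2 µM procaspase-7 mutant as dispensed / Dosing: single nominal 8.5 µM compound dose, 0.8% DMSO final / Timing: 1 h enzyme–compound preincubation and 2 h substrate reaction, both 25 °C / Detection: p-Nitroaniline absorbance at 405 nm, read at 0 and 120 min / Replication: singlicate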
IDE act: activators of human insulin-degrading enzyme in cells; HEK cells, FAbeta-B cleavage, fluorescence polarization; 0% vehicle, 100% cell-free pure enzyme wells; activation, % at 5.96 µM; 340,000 compounds, 0.073% hits; AID 493087;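 active = activation above the mean of all tested compounds plus 3 SD, set per screening campaign, cut at about 17% in these data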
PHOSPHO1 block: blocks human PHOSPHO1 phosphatase activity; Q8TCT1; recombinant PHOSPHO1, absorbance phosphatase assay; inhibition, % at 13.3 µM; 290,000 compounds, 1.1% hits; AID 1565; in the data active = inhibition above about 60%
Target sequence (Q8TCT1 whole entry, looked up): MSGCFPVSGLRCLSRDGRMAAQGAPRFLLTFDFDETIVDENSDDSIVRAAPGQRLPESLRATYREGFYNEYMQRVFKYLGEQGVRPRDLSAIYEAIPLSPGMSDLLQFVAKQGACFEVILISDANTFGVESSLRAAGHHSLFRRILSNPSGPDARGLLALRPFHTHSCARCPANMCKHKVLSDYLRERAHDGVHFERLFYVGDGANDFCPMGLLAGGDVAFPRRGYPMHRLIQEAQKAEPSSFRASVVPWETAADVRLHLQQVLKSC
IDE inh: inhibits human insulin-degrading enzyme in HEK cells; P14735; FAbetaB cleavage, fluorescence polarization; inhibition, % at 5.59 µM; 320,000 compounds, 0.41% hits; AID 434962;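 active = percent inhibition above the average of all tested compounds plus 3 SD, set per screening campaign, cut at about 16% in these data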;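 note: IDE supplied by intact live HEK cells; FP after avidin binding of uncleaved biotin substrate so inhibition keeps polarization high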
UBC13 inh: blocks human UBC13 polyubiquitin chain formation; 330,000 compounds, 0.47% hits; inhibition, % at 20 µM; AID 485273; P61088; TR-FRET; in the data active = inhibition above about 45%, passing the limit was not always enough
proCasp3 act: activators of human procaspase-3; 330,000 compounds, 0.11% hits; recombinant procaspase-3 D3A, Ac-DEVD-pNA absorbance 405 nm; AID 463141; activation, % at 8.5 µM; P42574;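 active = activation above the mean of all tested compounds plus 3 SD, cut at about 21% in these data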
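assay system = Procaspase-3 D3A mutant | signal = absorbance at 405 nm, 0 and 120 min | times = 1 h preincubation plus 2 h reaction at 25 °C | repeats = single replicate | read-out = % activation between DMSO and enzyme-spiked controls | medium = Zinc-free HEPES saline buffer with Triton X-100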
Each line names hits and unclear results; the compound was inactive in the other large screens. An excerpt weighted towards active compounds, which were near 1.9% of everything screened.

CC(=O)c1c(COC(=O)c2cccnc2)nc2ccccc2[n+]1[O-]	PHOSPHO1 block 88
CC(=O)N(C)c1ccc(NC(=O)/C=C/c2ccccc2Cl)cc1	PHOSPHO1 block 95
Cc1[nH]c(=S)c(C#N)c(-c2ccco2)c1C(=O)N(C)C	PHOSPHO1 block 61
O=C(O)c1ccccc1Nc1ccc([N+](=O)[O-])c2nonc12	IDE act 22
O=C1c2cccc3c(N4CCCCC4)ccc(c23)C(=O)N1CCO	IDE inh 51
c1ccc(-c2nc3nonc3nc2-c2ccccc2)cc1	PHOSPHO1 block 67.4
CC(C)c1csc(CN2CCC(n3nccc3NC(=O)Cc3ccccc3)CC2)n1	none
Cc1sc2ncnc(NC(C)C(=O)O)c2c1C (stereo unspecified)	none
Cn1cccc1C1CCCN1CC(=O)Nc1ccc(F)c(F)c1F (stereo unspecified)	none (no result: PHOSPHO1 block)
COCCn1c(C)cc(C(=O)CSc2nc3ccccc3o2)c1C	PHOSPHO1 block 98
CC(C)CNC(=O)c1ccccc1N(Cc1ccccc1)S(C)(=O)=O	none
Cn1c(=O)[nH]c(=O)c2c1nc(SCC(=O)O)n2CCc1ccccc1	PHOSPHO1 block 91
Cc1ccc(C)c(OCC(=O)Nc2cccc(S(=O)(=O)NC3=NCCCCC3)c2)c1	PHOSPHO1 block 67
CCCC[C@@H]1CNC(=O)C(=O)N1CCc1cccc2ccccc12	none (no result: IDE act, PHOSPHO1 block)
COC(c1ccccc1)c1nnc(CCC(=O)NC2C3CC4CC(C3)CC2C4)o1 (stereo unspecified)	PHOSPHO1 block 60
COc1ccc(NC(=O)CN(C)S(=O)(=O)c2cnc[nH]2)cc1Cl	none
c1ccc(Cc2nn3c(C4COc5ccccc5O4)nnc3s2)cc1 (stereo unspecified)	PHOSPHO1 block 62
COc1cc(/C=N/N=C(N)N)ccc1OCc1ccccc1Cl	UBC13 inh 54
Cc1cc(C(=O)CSc2nnc(-c3ccc(F)cc3)o2)c(C)n1CC1COc2ccccc2O1 (stereo unspecified)	PHOSPHO1 block 91
CC(=O)C(Sc1nn(C)c(=S)s1)C(=O)Nc1ccccc1 (stereo unspecified)	PHOSPHO1 block 98
CCCCCC(O)CCC(=O)NNC1=CC(=O)CC(C)(C)C1 (stereo unspecified)	none
COC(=O)Cc1ccc(NC(=O)c2ccc(Br)o2)cc1	none
CCc1ccc(C(=O)C(C)OC(=O)c2nc3nc(C)cc(C)n3n2)cc1 (stereo unspecified)	none (no result: PHOSPHO1 block)
N#CCCN1CCN(C(=S)c2ccc(-c3ccc(Cl)c(Cl)c3)o2)CC1	PHOSPHO1 block 67
Cc1cc(C(=O)CSc2nnc(Nc3ccccc3)s2)c(C)n1CC1CCCO1 (stereo unspecified)	PHOSPHO1 block 90
CCC(N1CCOC1=O)S(=O)(=O)c1ccc(C)cc1 (stereo unspecified)	PHOSPHO1 block 93
Clc1nssc1=Nc1ccccc1	PHOSPHO1 block 97 (no result: proCasp7 act, IDE inh, UBC13 inh, proCasp3 act)
C#CCOCCOCCOCCNc1nc(N2CCN(C(=O)[C@H](C)n3cc(CCC(=O)O)nn3)CC2)nc(N2CCN(C(=O)[C@H](CCCCN)n3cc(CCCC)nn3)CC2)n1	none (no result: proCasp7 act, PHOSPHO1 block, IDE inh, UBC13 inh, proCasp3 act)
N#CC1=C(N)Oc2n[nH]c(-c3ccccc3)c2C1c1cccnc1 (stereo unspecified)	none
O=C1CSC(=S)N1/N=C/c1cc(Br)ccc1O	none (no result: IDE act, UBC13 inh)
O=C(Nc1nnc(SCC(=O)N2CCCCC2)s1)c1ccccc1F	none
O=C(CSc1ccccn1)N1CCN(c2cccc(Cl)c2)CC1	PHOSPHO1 block 83
CCOc1ccc(NC(=O)CN(C)C(=O)c2cn(-c3ccc(F)cc3)nc2-c2cccc(OC)c2)cc1OCC	none (no result: PHOSPHO1 block)
COc1cccc(Cl)c1NC(=O)N1CCN(c2ccnc3cc(Cl)ccc23)CC1	IDE inh 26
COc1cc(C2Nc3cccc4cccc(c34)N2)ccc1O	IDE act 19
CSCCC(NC(=O)COc1ccccc1)C(=O)N(C)Cc1ccc(Cl)cc1Cl (stereo unspecified)	none (no result: PHOSPHO1 block)
CC(C)c1c(C(=O)N/N=C/c2ccsc2)nnn1-c1nonc1N	none
Cc1ccccc1C(=O)Nc1ccc2c(c1)OCCO2	none (no result: proCasp7 act, IDE inh, proCasp3 act)
CCOC(=O)c1c(N)sc2c(OCC)c(Br)ccc12	none
Cc1ccccc1Nc1nc(-c2sc(NC(=O)c3ccco3)nc2C)cs1	PHOSPHO1 block 66
C/C(=N\NC(=O)c1ccc(Cl)c(Cl)c1)c1ccccn1	none (no result: proCasp7 act, IDE inh, proCasp3 act)
CCCCSc1nnc2c(n1)OC(C(=O)c1ccccc1)Nc1ccccc1-2 (stereo unspecified)	PHOSPHO1 block 90.2 (no result: proCasp7 act, IDE act, IDE inh, UBC13 inh, proCasp3 act)
COC(=O)C(C)Sc1n[nH]c(=S)s1 (stereo unspecified)	PHOSPHO1 block 102
C=CCn1c(C)cc(C(=O)CSc2nnc3c(Cl)cc(Cl)cn23)c1C	PHOSPHO1 block 62
CCCCNS(=O)(=O)c1ccc2nc(SCC(=O)N3CC(C)OC(C)C3)[nH]c2c1 (stereo unspecified)	PHOSPHO1 block 75.3
Cc1ccc(NC(=O)CN(C)C(=O)COC(=O)C2=COCCO2)cc1	none (no result: PHOSPHO1 block)
O=C(O)c1ccccc1C(=O)c1cccc2ccccc12	none
Cc1ccnc(OC(C(=O)O)C(OCc2ccccc2)(c2ccc(F)cc2)c2ccc(F)cc2)n1 (stereo unspecified)	none
O=C(CSc1nnc(Nc2ccccc2)s1)NCC1CCCO1 (stereo unspecified)	none (no result: PHOSPHO1 block)
CC(C)n1nc(C(=O)OCC(=O)NCCc2ccc(S(N)(=O)=O)cc2)c2ccccc2c1=O	none (no result: proCasp7 act, PHOSPHO1 block, IDE inh, UBC13 inh, proCasp3 act)
CCC(C)(C)n1nnnc1C(c1cc2cc(C)ccc2[nH]c1=O)N1CCCc2ccccc21 (stereo unspecified)	PHOSPHO1 block 75
Brc1ccc(-c2csc(N3CCC(c4ccccc4)C3)n2)cc1 (stereo unspecified)	proCasp3 act 34
CCCCNC(=S)N1CCN(c2nc3ccccc3s2)CC1	IDE inh 19.3
Cc1ccc(-c2nn(-c3ccccc3)cc2C(=O)NCC(c2cccs2)N2CCOCC2)cc1 (stereo unspecified)	none (no result: PHOSPHO1 block)
O=[N+]([O-])/C(=C\Nc1ccccc1Cl)S(=O)(=O)c1ccccc1	PHOSPHO1 block 87
CCCCN(Cc1ccccc1)c1ncnc2nc[nH]c12	UBC13 inh 47
COc1ccc(C(=O)N/N=C/c2cccnc2)cc1	none
O=C(CSc1ccc2nnc(-c3cccc(F)c3)n2n1)NCc1ccco1	PHOSPHO1 block 64.6
CCc1c(C)nc(N2CCN(c3ccc(Cl)cc3)CC2)[nH]c1=O	none
COc1ccc(N2CCN(CCCNC(=O)CCC(=O)N3CCOc4ccc(Cl)cc43)CC2)cc1	none
CC(OC(=O)c1cccc(N(C)C)c1)C(=O)N1CCc2ccccc2C1 (stereo unspecified)	none (no result: PHOSPHO1 block)
CC(C)(C)OC(=O)N1CCC(NC(=O)c2nc[nH]c2C(=O)NC2CCN(C(=O)OC(C)(C)C)CC2)CC1	none (no result: PHOSPHO1 block)
COc1ccc(OC)c(NC(=O)CSc2nnc(Cc3cccn3C)n2CCc2ccccc2)c1	PHOSPHO1 block 69
COc1ccccc1C(=O)NC(=O)COC(=O)c1oc2ccccc2c1C	none (no result: PHOSPHO1 block)
